Measured values taken from ChEMBL document CHEMBL4680065, “Pharmacophore-based screening of diamidine small molecule inhibitors for protein arginine methyltransferases” (RSC Med Chem, 2021).
Active and inactive are the calls of the source. The rule behind the calls is not given here.

Assays:
[1] = target: T1, Protein arginine N-methyltransferase 1 (Homo sapiens, UniProt Q99873); experiment: Non-competitive inhibition of recombinant His-tagged PRMT1 (unknown origin) expressed in Escherichia coli BL21 (DE3) using varying levels of biotin-labeled histone H4-20 as substrate
Procedure, shortened: (§1)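 His-tagged human PRMT1 was expressed in E. coli BL21(DE3) and Ni-affinity purified. IC50 was measured by SPA at varied SAM or biotinylated H4 peptide (0.3125–4.5 μM), with the other component fixed near its Km (0.5 μM); n = 2.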
Target sequence in this assay (Q99873 whole entry, looked up): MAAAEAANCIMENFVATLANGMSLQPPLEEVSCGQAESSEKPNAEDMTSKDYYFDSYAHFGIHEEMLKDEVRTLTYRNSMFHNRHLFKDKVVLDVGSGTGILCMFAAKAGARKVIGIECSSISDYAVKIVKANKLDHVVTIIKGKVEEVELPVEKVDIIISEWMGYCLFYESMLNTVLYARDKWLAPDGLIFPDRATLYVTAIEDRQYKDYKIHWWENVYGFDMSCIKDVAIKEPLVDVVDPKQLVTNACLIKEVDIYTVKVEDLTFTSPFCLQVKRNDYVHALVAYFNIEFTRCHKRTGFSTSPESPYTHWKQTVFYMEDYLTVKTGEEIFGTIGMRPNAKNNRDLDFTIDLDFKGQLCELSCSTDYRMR

HEL = experiment: Antiproliferative activity against human HEL cells assessed as inhibition of cell growth measured after 72 hrs by CellTiter-Glo assay; type: functional, cell-based
Procedure, shortened: (§2)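 Cells were cultured with the test agent, serially diluted, for 72 h. The control received the same amount of DMSO. Cell viability was then measured, and IC50 values were taken from sensitivity curves.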

[2] = target: T2, Protein arginine N-methyltransferase 6 (Homo sapiens, UniProt Q96LA8); experiment: Inhibition of PRMT6 (unknown origin) using biotin-labeled SMD1 as substrate incubated for 30 mins in presence of [3H]-SAM cofactor by scintillation proximity assay
Target sequence in this assay (Q96LA8 whole entry): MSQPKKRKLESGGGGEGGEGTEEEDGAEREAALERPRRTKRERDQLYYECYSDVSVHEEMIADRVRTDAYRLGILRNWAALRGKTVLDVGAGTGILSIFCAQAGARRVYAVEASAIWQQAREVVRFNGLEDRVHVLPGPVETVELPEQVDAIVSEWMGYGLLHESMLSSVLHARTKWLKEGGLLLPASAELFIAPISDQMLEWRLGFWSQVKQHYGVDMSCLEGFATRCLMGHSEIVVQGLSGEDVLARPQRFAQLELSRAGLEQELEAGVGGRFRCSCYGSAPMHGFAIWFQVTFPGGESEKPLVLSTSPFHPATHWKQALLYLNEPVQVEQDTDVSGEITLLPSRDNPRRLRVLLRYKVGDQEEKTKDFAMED

MEG-01 = experiment: Antiproliferative activity against human MEG-01 cells assessed as inhibition of cell growth measured after 72 hrs by CellTiter-Glo assay; type: functional, cell-based; settings: MEG-01, 72 h; procedure, shortened: as §2
[3] = target: T1, Protein arginine N-methyltransferase 1; experiment: Non-competitive inhibition of recombinant His-tagged PRMT1 (unknown origin) expressed in Escherichia coli BL21 (DE3) using varying levels of [3H]-SAM as cofactor; procedure, shortened: as §1
Target sequence in this assay (Q99873 whole entry, looked up): as the sequence (Q99873 whole entry, looked up) above

[4] = target: T3, Protein arginine N-methyltransferase 7 (Homo sapiens, UniProt Q9NVM4); experiment: Inhibition of recombinant GST-tagged PRMT7 (unknown origin) expressed in Escherichia coli using biotin-labeled SMD1 as substrate incubated for 120 mins in presence of [3H]-SAM cofactor by scintillation proximity assay
T3 sequence (Q9NVM4 whole entry): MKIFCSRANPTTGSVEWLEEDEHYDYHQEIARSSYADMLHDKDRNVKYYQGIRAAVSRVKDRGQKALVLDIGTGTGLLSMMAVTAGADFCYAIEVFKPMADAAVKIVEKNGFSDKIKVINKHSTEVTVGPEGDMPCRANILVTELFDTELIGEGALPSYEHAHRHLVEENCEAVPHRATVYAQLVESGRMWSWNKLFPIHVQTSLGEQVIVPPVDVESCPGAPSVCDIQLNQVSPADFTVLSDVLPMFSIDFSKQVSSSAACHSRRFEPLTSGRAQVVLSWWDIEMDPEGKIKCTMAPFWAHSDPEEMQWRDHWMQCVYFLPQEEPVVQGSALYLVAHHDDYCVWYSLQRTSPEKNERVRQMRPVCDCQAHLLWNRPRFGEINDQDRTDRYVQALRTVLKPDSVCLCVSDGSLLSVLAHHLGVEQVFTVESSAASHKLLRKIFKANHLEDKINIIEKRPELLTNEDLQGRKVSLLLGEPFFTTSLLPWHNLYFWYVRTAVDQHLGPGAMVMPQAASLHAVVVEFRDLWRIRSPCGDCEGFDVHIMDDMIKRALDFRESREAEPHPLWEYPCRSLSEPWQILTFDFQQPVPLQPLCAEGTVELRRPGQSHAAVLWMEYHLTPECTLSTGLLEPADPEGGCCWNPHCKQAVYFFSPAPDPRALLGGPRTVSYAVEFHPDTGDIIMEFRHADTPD
Procedure, shortened: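 The inhibitor was serially diluted and added to the enzyme, [3H]-SAM and substrate mixture, and methylated substrate was quantified by scintillation proximity assay. Reactions were held at initial rate, with yield under 10% and substrate near Km. PRMT3, PRMT8 and G9a were His-tagged human proteins, and PRMT7 was GST-tagged, all expressed in E. coli and affinity-purified.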

[5] = target: T2, Protein arginine N-methyltransferase 6; experiment: Inhibition of PRMT6 (unknown origin) assessed as residual activity at 10 uM using biotin-labeled SMD1 as substrate incubated for 30 mins in presence of [3H]-SAM cofactor by scintillation proximity assay relative to control
Procedure, shortened: (§3)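 Single-point profiling used 10 μM inhibitor added to the enzyme, [3H]-SAM and substrate mixture. Methylated substrate was quantified by scintillation proximity assay. Reactions were held at initial rate, with yield under 10% and substrate near Km. Enzyme, [3H]-SAM and substrate final levels are given in the supplement.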
Target sequence in this assay (Q96LA8 whole entry, looked up): as the sequence (Q96LA8 whole entry) above

[6] = target: T1, Protein arginine N-methyltransferase 1; experiment: Inhibition of PRMT1 in human MEG-01 cells assessed as reduction in RBM15 total asymmetric arginine methylation level at 100 to 200 nM measured after 24 hrs by immunoblotting analysis; type: cell-based; settings: dose 100-200 nM
Procedure, shortened: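 MEG01 cells were cultured for 24 h with the inhibitor (100 nM, 200 nM) or with DMSO control. Cell extracts were resolved by SDS-PAGE and immunoblotted with anti-methyl-RBM15 antibody and the pan-asymmetric methylation antibody α-Asym24. Equal loading was checked by Ponceau S staining.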
Target sequence in this assay (Q99873 whole entry, looked up): as the sequence (Q99873 whole entry, looked up) above

[7] = target: T1, Protein arginine N-methyltransferase 1; experiment: Inhibition of recombinant human His-tagged PRMT1 expressed in Escherichia coli BL21 (DE3) using biotin-labeled histone H4-20 as substrate incubated for 8 mins in presence of [3H]-SAM cofactor by scintillation proximity assay
Target sequence in this assay (Q99873 whole entry): as the sequence (Q99873 whole entry, looked up) above

[8] = target: PRMT5/MEP50 complex (Homo sapiens) (UniProt O14744+Q9BQA1); experiment: Inhibition of PRMT5/MEP50 (unknown origin) assessed as residual activity at 10 uM using biotin-labeled histone H4-20 peptide as substrate incubated for 8 mins in presence of [3H]-SAM cofactor by scintillation proximity assay relative to control; type: protein-complex assay; procedure, shortened: as §3

SMILES: N=C(N)c1ccc(Nc2ccc(-c3cc4ccc(C(=N)N)cc4[nH]3)cc2)cc1
- inhibition [1]: Active
- IC50 (HEL): 2270 nM
- IC50 [2]: 2800 nM
- IC50 (MEG-01): 1030 nM
- inhibition [3]: Active
- IC50 [4]: 23600 nM
- Activity [5]: 22.9%
- inhibition [6]: Active
- IC50 [7]: 2600 nM
- Activity [8]: 35.1%
